# Results collected from several papers.
# Lines come from different studies, so protocols differ.
# EGFR: Epidermal growth factor receptor (EGFR, Homo sapiens, UniProt P00533)
# MTOR: Serine/threonine-protein kinase mTOR (MTOR, Homo sapiens, UniProt P42345)
# DRD2: D(2) dopamine receptor (DRD2, Homo sapiens, UniProt P14416)
Structure (SMILES),target,read-out,action,technique,pH,measurement,result
C=C1C[C@H]2C[C@@H](c3ccc(Br)cc3)OCC[C@@H](O)CC(=O)O[C@@H]([C@@H](C)O)C[C@@H]3C/C(=C\C(=O)OC)[C@H](OC(=O)CCCCCCC)[C@@](O)(O3)C(C)(C)/C=C/[C@@H](C1)O2,"Protein kinase C delta type (PRKCD, Homo sapiens, UniProt Q05655)",ligand displacement,,radioligand,,Ki,2.2 nM
CC[C@H](C)[C@H](NC(=O)[C@@H](N)CCCNC(=N)N)C(=O)N[C@H](C(=O)N1CCC[C@H]1C(=O)N[C@@H](C)C(N)=O)C(C)C,"Sequestosome-1 (SQSTM1, Homo sapiens, UniProt Q13501)",binding,,MST,pH 7,Kd,800 nM
CC(C)C[C@H](NC(=O)[C@H](Cc1ccccc1)NC(=O)[C@H](Cc1ccc(O)cc1)NC(=O)CNC(=O)[C@H](CCCCN)NC(=O)[C@H](CO)NC(=O)[C@H](CCC(N)=O)NC(=O)CNC(=O)[C@@H](NC(=O)[C@H](CO)NC(=O)[C@@H]1CCCN1C(=O)[C@H](CO)NC(=O)[C@H](CCC(N)=O)NC(=O)[C@H](Cc1ccc(O)cc1)NC(=O)[C@H](CCC(=O)O)NC(=O)[C@H](C)NC(=O)[C@H](CCCCN)NC(=O)[C@@H](N)Cc1ccccc1)C(C)C)C(=O)N[C@@H](Cc1ccccc1)C(=O)N[C@@H](CCCNC(=N)N)C(=O)N1CCC[C@H]1C(=O)N[C@@H](CCCNC(=N)N)C(=O)N[C@@H](CC(N)=O)C(N)=O,"Neuromedin-U receptor 2 (Mus musculus, UniProt Q8BZ39)",inositol phosphate,agonist,,,EC50,0.794 nM
CC(C)[C@@H]1NC(=O)[C@H](CCCNC(=N)N)NC(=O)[C@H](Cc2ccc(O)cc2)NC(=O)[C@H](C(C)C)NC(=O)[C@H](C(C)C)NC(=O)[C@H](CCCNC(=N)N)NC(=O)[C@H](CC(=O)O)NC(=O)[C@H](CC(=O)O)NC(=O)CCNC(=O)[C@H](Cc2ccc(O)cc2)NC(=O)[C@H](Cc2ccc(O)cc2)NC(=O)[C@H](Cc2ccccc2)NC(=O)[C@@H](Cc2ccc(O)cc2)NC(=O)CSC[C@@H](C(=O)NCC(N)=O)NC(=O)CCNC1=O,EGFR,binding,,SPR,,Kd,632 nM
CC/C=C\C/C=C\C/C=C\CCCCCCCC(=O)O,"Liver carboxylesterase (Sus scrofa, UniProt Q29550)",enzyme activity,inhibitor,HPLC,,Ki,620 nM
Cl.Cl.N.N.N.N.N.N.N.N.[N-3].[Ru+4].[Ru+4],"Calcium uniporter protein, mitochondrial (MCU, Homo sapiens, UniProt Q8NE86)",transporter uptake,inhibitor,,,IC50,2.2 nM
O=c1c(O)c(-c2ccc(O)c(O)c2)oc2cc(O)ccc12,MTOR,cell-free assay,,competition with immobilised ligand,,Kd,11000 nM
CSCC[C@H](NC(=O)[C@H](CC(C)C)NC(=O)[C@H](Cc1cnc[nH]1)NC(=O)CNC(=O)[C@@H](NC(=O)[C@H](C)NC(=O)[C@H](Cc1c[nH]c2ccccc12)NC(=O)[C@H](CCC(N)=O)NC(=O)[C@H](CC(N)=O)NC(=O)CNC(=O)[C@H](CC(C)C)NC(=O)[C@H](CCCN=C(N)N)NC(=O)[C@H](CCC(N)=O)NC(=O)[C@@H]1CCC(=O)N1)C(C)C)C(N)=O,"Bombesin receptor subtype-3 (Brs3, Rattus norvegicus, UniProt Q8K418)",calcium signal,agonist,fluorescence,,EC50,> 10000 nM
OC(c1ccc(F)cc1)C(F)(F)CCN1CCC(O)(c2ccc(Cl)cc2)CC1 (racemic),DRD2,cell-free assay,,radioligand,,Ki,1960 nM
Nc1ncc(-c2nc(N3CCOCC3)nc(N3CCOCC3)n2)c(C(F)F)n1,MTOR,binding,,competition with immobilised ligand,,Kd,21.5 nM
Cc1cc(O)cc(C)c1C[C@H](N)C(=O)N[C@H](C)C(=O)NCC(=O)N[C@@H](Cc1ccc(Cl)cc1)C(=O)N(C)CCC[C@@]1(c2ccc(F)cc2)OCc2cc(C#N)ccc21,DRD2,ligand displacement,,radioligand,,Ki,2200 nM
COCCCN1CCN(c2ccccc2OC)CC1,DRD2,ligand displacement,,radioligand,,Ki,180 nM
CC(C)[C@@H]1NC(=O)CCNC(=O)CCNC(=O)[C@H](Cc2ccc(O)cc2)NC(=O)[C@H](Cc2ccc(O)cc2)NC(=O)[C@H](Cc2ccccc2)NC(=O)[C@@H](Cc2ccc(O)cc2)NC(=O)CSC[C@@H](C(=O)NCC(N)=O)NC(=O)CCNC(=O)[C@H](CCCNC(=N)N)NC(=O)[C@H](CCCNC(=N)N)NC(=O)[C@H](Cc2ccc(O)cc2)NC(=O)[C@H](C(C)C)NC(=O)[C@H](C(C)C)NC(=O)[C@H](CC(N)=O)NC1=O,EGFR,binding,,SPR,,Kd,1690 nM
CCCC[C@@H](NC(=O)[C@@H](N)Cc1c(C)cc(O)cc1C)C(=O)NCC(=O)N[C@@H](Cc1ccc(F)cc1)C(=O)N(C)CCC[C@@]1(c2ccc(F)cc2)OCc2cc(C#N)ccc21,DRD2,ligand displacement,,radioligand,,Ki,2700 nM
